Screening results as filed in PubChem BioAssay.
MIN6 prolif: inducers of MIN6 beta-cell proliferation, primary screen, ATP luminescence, uHTS. MIN6 cells proliferation, ATPlite luminescence, 48 h; cells starved in 0.2% serum; 100% = growth in 10% serum. proliferation, % at 10 µM. 330,000 compounds, 0.29% hits;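 active = compounds whose signal lies at least 3.5 SD above the mean of all wells on their plate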;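 also: 0% = DMSO-treated cells in low-serum medium and 100% = 10% serum control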
Myeloid diff 2: induction of myeloid progenitor differentiation, primary screen, cell-based, flow cytometry, MLPCN library; ER-HoxA9 myeloid progenitors, lysozyme-GFP differentiation; calls only at 10 µM; 360,000 compounds, 1% hits; AID 624256, 2012;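 active = normalized GFP-positive differentiation at or above the plate's own cutoff, the solvent-only control mean plus 3 SD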;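 also: cells exposed to compound for four days before flow analysis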
DAGLB inh: DAGLB lipase inhibitors, primary screen, biochemical, fluorescence, HTS | Diacylglycerol lipase-beta (Homo sapiens), Q8NCG7 | HEK293T DAGLB membrane lysate, EnzChek fluorogenic substrate | inhibition, % at 5.17 µM | 340,000 compounds, 0.059% hits | AID 504411, 2011; in the data active = inhibition above about 34%;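 also: 0% = enzyme with vehicle and 100% = wells lacking enzyme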
MT1-MMP act inh: blockers of MT1-MMP proenzyme processing, primary screen, HT1080 RFP-PRO-GFP cells, GFP/RFP fluorescence; AID 651647, 2012; GFP/RFP ratio change, % at 20 µM; GFP/RFP ratio fluorescence, overnight; percent of plate control window, DMSO zero; 360,000 compounds, 0.061% hits;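 active = GFP/RFP ratio change of at least 30% with cell ATP level not reduced by more than half and red fluorescence within 50% of control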
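Assay system: HT1080 cells carrying an RFP-PRO-GFP reporter | Dosing: Single dose of 20 µM compound, 1% DMSO final | Incubation: Cells overnight before dosing, compound overnight, 37 °C, 5% CO2 | Evaluation: GFP/RFP fluorescence ratio | Control set: DMSO and RFP-L50D-GFP cell wells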
NRP1-CendR mod: modulators of CendR peptide binding to NRP-1, primary screen, biochemical, fluorescence polarization, uHTS | FAM-RPARPAR peptide binding to NRP-1 | inhibition, % at 25 µM | 360,000 compounds, 0.85% hits | AID 602438, 2012;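 active = inhibition or corrected inhibition above about 18%, plus a signal ratio from 0.5 to 1.5, limit read from the data, passing the limit was not always enough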
SENP1 inh: human SENP1 catalytic domain inhibitors, primary screen, biochemical, FRET, uHTS. recombinant SENP1 catalytic domain, CyPet-SUMO1-YPet FRET cleavage. inhibition, % at 10 µM. 360,000 compounds, 0.21% hits;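 active = inhibition at least 30% at 10 µM, raw YFP signal under a set limit, fluorescence ratio 0.5 to 1.5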;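 also: 0% = enzyme with DMSO and 100% = no enzyme wells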
Target sequence (Q9P0U3 419-644 limits assumed): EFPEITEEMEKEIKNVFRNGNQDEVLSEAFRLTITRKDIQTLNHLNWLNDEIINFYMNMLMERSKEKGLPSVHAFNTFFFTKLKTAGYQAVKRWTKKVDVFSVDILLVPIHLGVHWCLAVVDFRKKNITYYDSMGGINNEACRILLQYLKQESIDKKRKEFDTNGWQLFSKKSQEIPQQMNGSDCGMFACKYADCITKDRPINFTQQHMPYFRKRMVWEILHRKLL
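System: Recombinant human SENP1 catalytic domain, His6-tagged | Incubation: Enzyme reaction for 50 min at room temperature, dark | Medium: Tris pH 8 with BME, BSA, NP40 and catalase | Also added: 25 nM SUMO1 FRET substrate | Compound: 10 µM single point, 0.5% DMSO | Measured by: FRET fluorescence in CFP and YFP emission channels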
Myeloid diff CP1: inducers of myeloid progenitor differentiation, confirmation, cell-based, GFP/Mac1 flow cytometry, cherry pick 01; ER-HoxA9 myeloid progenitors, GFP/Mac1 double-positive flow; AID 651706, 2012; calls only; 2,300 compounds, 2% hits; shares compounds with Myeloid diff 2;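 active = share of green or green-and-red cells above 9 and 9% in run 1 or 4 and 3% in run 2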
GFP autofluor: compound fluorescence in myeloid differentiation counter-screen; shares compounds with Myeloid diff 2; ER-HoxA9 myeloid progenitors, no estrogen, GFP autofluorescence flow cytometry; vehicle wells 0%, positive control 100%; fluorescence response, % (concentration not given with the values); 2,300 compounds, 7.4% hits; AID 651707;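 active = over 5% cells positive for green fluorescent reporter, or over 2% positive for both it and APC stain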;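 also: range taken on the double positive population between DMSO and positive control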
* marks the source's active call; other numbers are inactive results; i = inactive; x = no result shown; + = active, no number. Hits are enriched below; roughly 2.4% of the tested compounds scored in any of these assays.

SMILES | MIN6 prolif | Myeloid diff 2 | DAGLB inh | MT1-MMP act inh | NRP1-CendR mod | SENP1 inh | Myeloid diff CP1 | GFP autofluor
CSc1nc2ncnc(N)c2[nH]1 | -0.2 | i | x | 1.9 | -5.2 | 0.3 | x | x
COC(=O)c1cc(NS(=O)(=O)c2ccc3c(c2)CCC(=O)N3)cc(C(=O)OC)c1 | -1.9 | + | 2.2 | 1.2 | -7.0 | -4.7 | i | 0.0
Nc1ncn([C@@H]2O[C@H](CO)[C@@H](O)[C@H]2O)c(=O)n1 | -4.9 | i | 0.4 | -32.0 | -0.2 | 1.2 | i | 5.0*
Cc1cc(/C=C2\SC(=Nc3ccc(F)cc3)NC2=O)c(C)n1-c1ccc(S(N)(=O)=O)cc1 | -3.7 | i | -4.3 | -1.1 | -28.7 | -92.3 | i | 8.0*
O=C(c1ccc(S(=O)(=O)c2ccccc2Cl)c([N+](=O)[O-])c1)N1CCCCCC1 | -3.5 | + | -0.2 | 0.3 | -4.1 | -17.1 | i | 0.0
COc1ccc(CC(N)c2csc(NC(=O)c3cc(C(C)(C)C)nn3Cc3ccccc3)n2)cc1 (stereo unspecified) | x | + | x | -11.8 | -20.1 | -32.4 | i | 0.0
CCOC(=O)CN1C(=O)N[C@@H](c2ccccc2)[C@@H](C(=O)OC)[C@H]1C | 0.0 | i | 2.5 | 2.4 | 10.7 | 1.4 | x | x
Cc1ccc(C)n1NC(=O)c1cccs1 | -2.1 | i | 4.6 | -10.7 | -12.6 | 14.1 | i | 0.4
CCOc1ncccc1C(=O)N1CCN(S(=O)(=O)c2ccc3ccccc3c2)CC1 | 2.1 | i | -3.3 | 0.9 | -7.8 | -0.3 | i | 0.0
O=S(=O)(N/N=C/c1ccc(OC2CSC2)cc1)c1ccccc1 | 0.0 | i | -3.7 | 10.7 | -1.3 | 1.6 | x | x
CCOc1ccccc1NC(=O)c1ccccc1-c1nc(-c2ccccc2)no1 | -3.9 | + | -11.3 | 0.2 | -9.8 | -1.8 | i | 0.3
COc1ccc2c(c1)-c1ccccc1S(=O)(=O)N2C(C)=O | 2.0 | i | 3.6 | -2.9 | -3.2 | -11.9 | i | 0.0
COc1cc(/C=C2\NC(=S)N(C)C2=O)ccc1O | -3.1 | + | 0.9 | -49.2 | -83.5 | -49.2 | i | 5.1*
COc1ccc(C(=O)NC(=S)NNC(=O)CNC(=O)C2CCCCC2)cc1 | -3.8 | i | 0.1 | 3.2 | 1.8 | 1.5 | x | x
COc1cc(/C=C2/SC(=S)N(CC(=O)NNC(=O)c3ccc(F)cc3)C2=O)cc(OC)c1OC | x | i | -4.7 | -1.8 | -24.6 | 23.3 | x | x
N#CC1=C(N)Oc2n[nH]c(-c3ccccc3)c2C12C(=O)Nc1ccccc12 (stereo unspecified) | 3.2 | i | 1.0 | -4.2 | 5.1 | 1.3 | i | 0.0
CCOc1ccccc1C(=O)Nn1c(C2CCC2)nc2ccccc2c1=O | 0.4 | + | -2.5 | -0.8 | -6.6 | -2.6 | i | 0.0
O=C(O)c1ccc2c(=O)n3c(nc2c1)/C(=C/c1cccc(Cl)c1Cl)CC3 | -1.8 | i | -0.2 | 11.4 | -30.8 | -2.9 | x | x
CCC(C)(C)NC(=O)C(c1ccc(C)o1)N(C(=O)c1csnn1)c1cccc(F)c1 (stereo unspecified) | -0.2 | i | 1.1 | -0.1 | -2.1 | 0.9 | i | 0.0
CC1=C(C(=O)N2CCOCC2)CC(CC(=O)NCc2ccco2)C(=O)N1CCC1=CCCCC1 (stereo unspecified) | x | i | -1.9 | -4.1 | -9.1 | 3.7 | x | x
Cc1ccccc1Nc1ccc2nonc2c1[N+](=O)[O-] | -1.2 | i | 0.8 | 2.3 | -3.2 | 1.2 | x | x
COc1cccc(-c2cc3nc(NCCN4CCCC4)n(C)c(=O)c3s2)c1 | x | i | x | 0.7 | -3.3 | -0.7 | i | 1.6
CSc1nnc(N2C(=O)C(O)=C(C(=O)c3ccc(C)o3)C2c2ccc(C)cc2)s1 (stereo unspecified) | -3.1 | + | 4.8 | -45.6 | -36.2 | -38.9 | i | 0.0
COc1ccc([C@H]2CC(=O)C=C(c3ccc(C)cc3)C2)cc1OC | -0.7 | i | -1.8 | 1.2 | -5.3 | 0.1 | x | x
CN(NC(=O)Nc1ccc(Cl)cc1)c1ncc(C(F)(F)F)cc1Cl | -5.5 | i | -5.3 | 3.8 | 6.5 | -0.7 | x | x
SMILES | MIN6 prolif | Myeloid diff 2 | DAGLB inh | MT1-MMP act inh | NRP1-CendR mod | SENP1 inh | Myeloid diff CP1 | GFP autofluor
O=C(COC(=O)c1ccc([N+](=O)[O-])o1)NC1CCCC1 | -2.7 | i | 0.9 | 2.0 | -8.2 | -1.2 | x | x
COC(=O)c1sc(C(C)(C)C)cc1CS(=O)(=O)c1ccc(Cl)cc1 | -1.6 | i | -8.3 | 0.5 | 7.3 | 1.3 | x | x
Cc1cc(C)cc(N(CCC#N)C(=O)COC(=O)Cn2[nH]c(=O)c3ccccc3c2=O)c1 | -2.5 | i | 2.6 | 3.7 | 6.9 | -1.3 | x | x
Cc1ccc(SCC2CNc3nc4ccccc4c(=O)n32)c(C)c1 (stereo unspecified) | -0.2 | i | -3.0 | 4.7 | -7.8 | 2.4 | x | x
CCn1cc([N+](=O)[O-])c(=O)c2cc(F)c(N3CCOCC3)cc21 | -2.1 | i | -3.8 | -2.1 | 1.1 | 1.8 | x | x
CC(C)OC(=O)c1ccc(N)cc1 | -1.9 | i | -0.8 | -0.6 | 2.7 | 0.7 | x | x
CCC(C)[C@H](NC(=O)[C@@H]1Cc2c([nH]c3ccccc23)C2c3ccccc3C(=O)N21)C(=O)NCC1CCCO1 (stereo partly specified) | 3.7 | + | -0.7 | 0.7 | -2.4 | -61.8 | i | 0.0
CCCCCCC1CCC(C(=O)Nn2c(C)nc3ccccc3c2=O)CC1 (stereo unspecified) | -3.4 | i | 0.7 | 6.2 | 8.5 | 0.0 | i | 0.0
CCCCn1c(-c2ccc(C(C)(C)C)cc2)nc2cc3[nH]c(=O)c(C(C)C)nc3cc21 | -7.8 | + | 0.0 | -10.3 | -14.3 | -45.2 | i | 1.5
O=C(NCc1nnnn1-c1ccc(F)cc1)C1CC(=O)N(c2ccc(F)cc2)C1 (stereo unspecified) | 3.3 | i | 1.8 | -2.2 | -0.1 | -0.6 | x | x
CCCc1c(C(=O)Nc2ccc(F)cc2C)cnn1-c1ccccc1 | 2.0 | i | -3.0 | -2.1 | 1.6 | 0.4 | x | x
COC(=O)c1ccc(NC(=O)C(=O)N2CCN(C(=S)Nc3ccc(C)cc3)CC2)cc1 | 1.0 | i | 0.0 | 0.8 | -7.1 | 3.9 | i | 0.3
O=C(C1CC1)N1CCc2cc(S(=O)(=O)NCC3COc4ccccc4O3)ccc21 (stereo unspecified) | -2.3 | + | -4.1 | -5.3 | 1.6 | 4.5 | i | 0.4
O=C(COc1cccc2cccnc12)N/N=C/c1ccccc1O | -4.0 | i | -0.5 | 3.2 | -0.2 | -4.4 | x | x
